According to ChEMBL document CHEMBL3425497, “Discovery of (R)-1-(3-((2-chloro-4-(((2-hydroxy-2-(8-hydroxy-2-oxo-1,2-dihydroquinolin-5-yl)ethyl)amino)methyl)-5-methoxyphenyl)amino)-3-oxopropyl)piperidin-4-yl [1,1'-biphenyl]-2-ylcarbamate (TD-5959, GSK961081, batefenterol): first-in-class dual pharmacology multivalent muscarinic antagonist and …” (J Med Chem, 2015):

Key:
Cavia porcellus [1] = organism: Cavia porcellus; test: Antisialagogue activity in guinea pig assessed as inhibition of pilocarpine-induced sialagogue response at 100 ug/ml, inhalation after 1.5 hrs; type: functional
Summary of the method: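 Guinea pigs were pretreated with test compound by inhalation. At 1.5 h post-dose they were challenged with pilocarpine. The sialagogue (salivation) response was recorded as % inhibition.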

[2] = Oral bioavailability in male Sprague-Dawley rat at 0.25 mg/kg; type: ADME, organism-based; conditions: in vivo
Salmonella typhimurium [3] = test: Genotoxicity in Salmonella typhimurium at 5000 ug/plate by AMES test in presence of metabolic activation; type: toxicity, organism-based; conditions: salmonella enterica subsp. enterica serovar typhimurium
Summary of the method: (§1)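 Exploratory (non-GLP) Ames assay, tested at up to 5000 μg/plate with and without a metabolic activation system.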

Cavia porcellus [4] = test: Bronchoprotection in male Duncan Hartley guinea pig bronchoconstriction einthoven model assessed as inhibition of methacholine-induced bronchoconstriction at 100 microg/ml, inhalation after 1.5 hrs by in vivo muscarinic antagonist and beta2 agonist activity assay; type: functional; design: scale not given: the % may be the effect or the level left
CYP1A2 = target: T1, CYP1A2 (Homo sapiens, UniProt P05177); test: Inhibition of CYP1A2 (unknown origin) at 600 nM; type: ADME
T1 sequence (P05177 whole entry): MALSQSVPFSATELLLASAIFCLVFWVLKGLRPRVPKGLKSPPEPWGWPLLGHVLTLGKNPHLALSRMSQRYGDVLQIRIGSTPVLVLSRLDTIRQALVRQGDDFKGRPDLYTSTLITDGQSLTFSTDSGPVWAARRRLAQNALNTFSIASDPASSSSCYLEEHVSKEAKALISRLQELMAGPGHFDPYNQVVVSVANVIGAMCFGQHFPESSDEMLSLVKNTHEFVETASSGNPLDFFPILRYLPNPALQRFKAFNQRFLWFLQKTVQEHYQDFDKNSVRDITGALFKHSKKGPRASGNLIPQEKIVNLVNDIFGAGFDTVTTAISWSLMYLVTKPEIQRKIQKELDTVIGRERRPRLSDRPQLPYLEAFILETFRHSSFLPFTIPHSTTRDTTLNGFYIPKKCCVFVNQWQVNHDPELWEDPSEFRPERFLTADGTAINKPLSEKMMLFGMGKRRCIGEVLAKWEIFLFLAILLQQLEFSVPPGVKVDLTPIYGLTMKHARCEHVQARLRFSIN

Cavia porcellus [5] = test: Bronchoprotection in male Duncan Hartley guinea pig bronchoconstriction einthoven model assessed as inhibition of methacholine-induced bronchoconstriction at 100 microg/ml, inhalation after 24 hrs by in vivo beta2 adrenergic receptor agonist activity assay; type: functional; design: scale not given: the % may be the effect or the level left
Summary of the method: (§2)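 Einthoven bronchoprotection in guinea pigs, read as % bronchoprotection 24 h after inhaled dosing. The TFA salt was used in the initial experiments. For one compound, the edisylate salt was compared with the TFA form. Group sizes were n = 3–8.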

[6] = target: T2, Muscarinic acetylcholine receptor M3 (Homo sapiens, UniProt P20309); test: Binding affinity to human muscarinic M3 receptor assessed as dissociation half life
Summary of the method: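 Kinetic radioligand dissociation study at the human M3 receptor, reported as dissociation half-life in minutes.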
Target sequence in this assay (P20309 whole entry, looked up): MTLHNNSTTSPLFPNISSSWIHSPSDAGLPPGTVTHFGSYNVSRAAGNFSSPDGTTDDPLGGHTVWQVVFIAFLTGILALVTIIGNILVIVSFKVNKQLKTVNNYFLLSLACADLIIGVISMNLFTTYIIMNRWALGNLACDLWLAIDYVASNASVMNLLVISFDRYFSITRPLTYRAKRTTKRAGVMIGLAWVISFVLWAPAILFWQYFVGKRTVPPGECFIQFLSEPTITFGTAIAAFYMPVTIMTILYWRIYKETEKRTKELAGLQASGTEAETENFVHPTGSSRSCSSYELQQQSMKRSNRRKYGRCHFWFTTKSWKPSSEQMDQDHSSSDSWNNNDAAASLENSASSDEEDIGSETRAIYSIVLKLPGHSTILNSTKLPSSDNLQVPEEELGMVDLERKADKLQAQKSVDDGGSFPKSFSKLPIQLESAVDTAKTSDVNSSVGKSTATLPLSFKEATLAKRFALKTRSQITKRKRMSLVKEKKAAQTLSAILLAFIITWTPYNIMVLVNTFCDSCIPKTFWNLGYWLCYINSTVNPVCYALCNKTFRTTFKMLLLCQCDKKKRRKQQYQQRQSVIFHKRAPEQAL

Cavia porcellus [7] = organism: Cavia porcellus; test: Antagonist activity at muscarinic M3 receptor in guinea pig isolated trachea assessed as smooth muscle relaxation
Cavia porcellus [8] = organism: Cavia porcellus; test: Agonist activity at beta2 adrenergic receptor in guinea pig isolated trachea assessed as smooth muscle relaxation
[9] = Half life in human liver microsomes at 3 uM after 30 mins by HPLC-UV analysis; type: ADME
Rattus norvegicus = test: Toxicity in rat assessed as respiratory irritation and systemic exposures up to 333 ug/kg dosed via inhalation during 7-day inhalation study; type: organism-based; conditions: in vivo, 0.333 mg/kg
[10] = target: Voltage-gated inwardly rectifying potassium channel KCNH2 (Homo sapiens, UniProt Q12809); test: Inhibition of human ERG channel up to 150 nM
Cavia porcellus [11] = test: Bronchoprotection in male Duncan Hartley guinea pig bronchoconstriction einthoven model assessed as inhibition of methacholine-induced bronchoconstriction at 100 microg/ml, inhalation after 1.5 hrs by in vivo muscarinic acetylcholine receptor antagonist activity assay; type: functional; design: scale not given: the % may be the effect or the level left
[12] = target: T2, Muscarinic acetylcholine receptor M3; test: Displacement of [3H]NMS from human muscarinic M3 receptor expressing CHO-K1 cells incubated for 60 mins or 6 hrs by liquid scintillation counting; type: cell-based
Target sequence in this assay (P20309 whole entry): as the sequence (P20309 whole entry, looked up) above

Cavia porcellus [13] = organism: Cavia porcellus; test: Combined muscarinic antagonist and beta2 agonist activity in guinea pig isolated trachea assessed as smooth muscle relaxation
CYP2D6 = CYP2D6 (Homo sapiens, UniProt P10635); test: Inhibition of CYP2D6 (unknown origin) at 600 nM; type: ADME
Cavia porcellus [14] = test: Bronchoprotection in male Duncan Hartley guinea pig bronchoconstriction einthoven model assessed as inhibition of methacholine-induced bronchoconstriction at 100 microg/ml, inhalation after 1.5 hrs by in vivo beta2 adrenergic receptor agonist activity assay; type: functional; design: scale not given: the % may be the effect or the level left
Salmonella typhimurium [15] = test: Genotoxicity in Salmonella typhimurium at 5000 ug/plate by AMES test in absence of metabolic activation; type: toxicity, organism-based; conditions: salmonella enterica subsp. enterica serovar typhimurium; summary of the method: as §1
CYP2C9 = CYP2C9 (Homo sapiens, UniProt P11712); test: Inhibition of CYP2C9 (unknown origin) at 600 nM; type: ADME
[16] = Apparent permeability across apical to basolateral side in human Caco2 cells using [14C]mannitol at 10 to 100 uM after 30 mins by HPLC-UV analysis; type: ADME, cell-based; conditions: caco-2, 0.5 h
CYP3A4 = CYP3A4 (Homo sapiens, UniProt P08684); test: Inhibition of CYP3A4 (unknown origin) at 600 nM; type: ADME
CYP2C19 = CYP2C19 (Homo sapiens, UniProt P33261); test: Inhibition of CYP2C19 (unknown origin) at 600 nM; type: ADME
Cavia porcellus [17] = test: Bronchoprotection in male Duncan Hartley guinea pig bronchoconstriction einthoven model assessed as inhibition of methacholine-induced bronchoconstriction at 100 microg/ml, inhalation after 24 hrs by in vivo muscarinic acetylcholine receptor antagonist activity assay; type: functional; design: scale not given: the % may be the effect or the level left; summary of the method: as §2
[18] = Clearance in male Sprague-Dawley rat at 0.25 mg/kg, iv; type: ADME, organism-based; design: dose 0.25 mg/kg, route intravenous; conditions: in vivo
Liver microsome = test: Drug metabolism in human liver microsomes assessed as metabolites; type: ADME
[19] = Half life in male Sprague-Dawley rat at 0.25 mg/kg, iv; type: ADME, organism-based; design: dose 0.25 mg/kg, route intravenous; conditions: in vivo
[20] = Volume of distribution at steady state in male Sprague-Dawley rat at 0.25 mg/kg, iv; type: ADME, organism-based; design: dose 0.25 mg/kg, route intravenous; conditions: in vivo, read-out: Vdss
Cavia porcellus [21] = test: Bronchoprotection in male Duncan Hartley guinea pig bronchoconstriction einthoven model assessed as inhibition of methacholine-induced bronchoconstriction at 100 microg/ml, inhalation after 24 hrs by in vivo muscarinic antagonist and beta2 agonist activity assay; type: functional; design: scale not given: the % may be the effect or the level left; summary of the method: as §2

Sequence of CYP2C9 (P11712 whole entry): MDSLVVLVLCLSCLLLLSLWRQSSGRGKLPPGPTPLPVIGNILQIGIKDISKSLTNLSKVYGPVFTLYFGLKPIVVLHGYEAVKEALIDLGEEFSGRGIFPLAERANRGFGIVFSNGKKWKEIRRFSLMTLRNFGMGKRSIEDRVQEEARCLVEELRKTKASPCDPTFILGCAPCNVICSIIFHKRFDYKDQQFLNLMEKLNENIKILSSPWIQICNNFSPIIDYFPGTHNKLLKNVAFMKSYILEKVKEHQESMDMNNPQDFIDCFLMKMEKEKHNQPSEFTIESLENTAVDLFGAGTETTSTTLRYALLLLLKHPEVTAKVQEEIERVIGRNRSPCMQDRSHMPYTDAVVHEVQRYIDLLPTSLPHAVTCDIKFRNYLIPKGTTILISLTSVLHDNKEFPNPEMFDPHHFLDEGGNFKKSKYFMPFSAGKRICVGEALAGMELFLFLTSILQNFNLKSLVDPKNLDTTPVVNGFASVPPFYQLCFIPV
Sequence of CYP2C19 (P33261 whole entry): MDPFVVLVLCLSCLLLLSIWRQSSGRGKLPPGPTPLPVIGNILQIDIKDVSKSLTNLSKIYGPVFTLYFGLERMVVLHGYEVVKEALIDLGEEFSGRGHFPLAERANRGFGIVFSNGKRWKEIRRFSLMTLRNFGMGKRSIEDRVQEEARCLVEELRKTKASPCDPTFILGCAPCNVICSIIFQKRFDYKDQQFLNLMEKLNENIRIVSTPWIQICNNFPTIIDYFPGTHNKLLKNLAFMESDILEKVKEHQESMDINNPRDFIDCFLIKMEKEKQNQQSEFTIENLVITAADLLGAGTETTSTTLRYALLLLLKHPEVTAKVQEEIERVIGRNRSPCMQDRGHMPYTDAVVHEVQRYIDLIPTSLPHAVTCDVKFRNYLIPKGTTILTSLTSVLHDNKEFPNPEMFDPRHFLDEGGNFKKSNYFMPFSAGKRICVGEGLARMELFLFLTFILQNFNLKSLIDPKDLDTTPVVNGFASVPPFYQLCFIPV
Sequence of CYP2D6 (P10635 whole entry): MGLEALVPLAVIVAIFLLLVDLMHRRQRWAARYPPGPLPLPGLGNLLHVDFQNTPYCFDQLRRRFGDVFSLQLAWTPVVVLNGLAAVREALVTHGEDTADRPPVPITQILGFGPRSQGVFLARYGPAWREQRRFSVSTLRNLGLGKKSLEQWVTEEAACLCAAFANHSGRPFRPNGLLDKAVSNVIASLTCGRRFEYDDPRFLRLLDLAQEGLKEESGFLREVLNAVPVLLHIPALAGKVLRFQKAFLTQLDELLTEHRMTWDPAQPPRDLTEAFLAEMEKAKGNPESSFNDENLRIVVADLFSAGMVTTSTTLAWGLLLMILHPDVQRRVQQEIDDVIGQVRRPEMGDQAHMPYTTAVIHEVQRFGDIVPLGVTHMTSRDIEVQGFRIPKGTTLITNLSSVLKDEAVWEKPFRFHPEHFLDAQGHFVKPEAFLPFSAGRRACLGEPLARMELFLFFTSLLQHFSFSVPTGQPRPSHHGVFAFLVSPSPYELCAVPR
Sequence of CYP3A4 (P08684 whole entry): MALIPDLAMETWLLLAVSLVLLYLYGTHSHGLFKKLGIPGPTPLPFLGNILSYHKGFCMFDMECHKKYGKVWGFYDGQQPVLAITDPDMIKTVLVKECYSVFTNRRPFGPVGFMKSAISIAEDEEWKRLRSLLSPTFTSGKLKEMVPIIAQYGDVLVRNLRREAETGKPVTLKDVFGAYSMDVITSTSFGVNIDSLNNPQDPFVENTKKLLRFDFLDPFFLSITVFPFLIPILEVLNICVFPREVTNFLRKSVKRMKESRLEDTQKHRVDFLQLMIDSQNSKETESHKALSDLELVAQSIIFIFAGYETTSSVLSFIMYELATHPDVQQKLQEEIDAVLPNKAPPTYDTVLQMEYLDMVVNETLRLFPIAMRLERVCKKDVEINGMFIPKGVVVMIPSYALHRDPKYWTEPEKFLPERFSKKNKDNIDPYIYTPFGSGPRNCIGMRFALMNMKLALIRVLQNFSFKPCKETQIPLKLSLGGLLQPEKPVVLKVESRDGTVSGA
Sequence of Voltage-gated inwardly rectifying potassium channel KCNH2 (Q12809 whole entry): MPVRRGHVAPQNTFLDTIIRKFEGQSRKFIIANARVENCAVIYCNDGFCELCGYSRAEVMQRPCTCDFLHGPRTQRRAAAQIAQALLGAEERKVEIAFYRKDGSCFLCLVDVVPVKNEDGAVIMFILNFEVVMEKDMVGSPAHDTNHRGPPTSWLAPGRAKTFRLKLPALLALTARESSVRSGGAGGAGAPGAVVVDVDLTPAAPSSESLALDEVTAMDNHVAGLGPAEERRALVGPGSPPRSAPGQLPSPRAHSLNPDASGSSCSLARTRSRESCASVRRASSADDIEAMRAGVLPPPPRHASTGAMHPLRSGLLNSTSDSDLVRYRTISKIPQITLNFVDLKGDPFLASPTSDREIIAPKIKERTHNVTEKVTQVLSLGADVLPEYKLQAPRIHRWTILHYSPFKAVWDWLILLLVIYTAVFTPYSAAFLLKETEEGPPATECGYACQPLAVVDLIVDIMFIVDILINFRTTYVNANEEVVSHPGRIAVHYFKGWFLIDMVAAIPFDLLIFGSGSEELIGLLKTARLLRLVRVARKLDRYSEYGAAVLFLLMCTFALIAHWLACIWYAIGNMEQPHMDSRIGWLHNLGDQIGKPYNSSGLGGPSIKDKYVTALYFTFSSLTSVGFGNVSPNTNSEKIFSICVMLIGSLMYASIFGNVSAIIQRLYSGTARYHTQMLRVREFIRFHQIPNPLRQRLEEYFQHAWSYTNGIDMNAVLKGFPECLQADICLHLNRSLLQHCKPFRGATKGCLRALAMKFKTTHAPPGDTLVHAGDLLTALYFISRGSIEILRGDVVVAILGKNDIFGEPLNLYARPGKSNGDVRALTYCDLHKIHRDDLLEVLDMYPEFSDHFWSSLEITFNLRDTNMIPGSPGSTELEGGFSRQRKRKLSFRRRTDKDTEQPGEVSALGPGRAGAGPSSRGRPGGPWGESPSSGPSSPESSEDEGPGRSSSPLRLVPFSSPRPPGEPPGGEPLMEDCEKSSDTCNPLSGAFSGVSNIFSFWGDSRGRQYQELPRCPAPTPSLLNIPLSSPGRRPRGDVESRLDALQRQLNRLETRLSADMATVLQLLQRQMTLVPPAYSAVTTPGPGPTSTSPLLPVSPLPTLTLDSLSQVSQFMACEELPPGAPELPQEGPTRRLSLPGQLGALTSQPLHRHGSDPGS

bioavailability [2]: < 0.45%
inhibition at 0.6 µM (CYP1A2): 25%
T1/2 [6]: 3 min
EC50 (Cavia porcellus [7]): 0.05 µM
EC50 (Cavia porcellus [8]): 0.025 µM
half-life at 3 µM [9]: 11.3 min
Ki [12]: 0.002 µM
EC50 (Cavia porcellus [13]): 0.01 µM
inhibition at 0.6 µM (CYP2D6): < 20%
inhibition at 0.6 µM (CYP2C9): < 20%
Papp [16]: < 4 nm/s
inhibition at 0.6 µM (CYP3A4): < 20%
inhibition at 0.6 µM (CYP2C19): < 20%
clearance [18]: 4.52 L/h/kg
Drug metabolism (Liver microsome): metabolite_notdetected
half-life [19]: 10.8 min
Vd [20]: 0.32 L/kg
Compound: COc1cc(NC(=O)CCN2CCC(OC(=O)Nc3ccccc3-c3ccccc3)CC2)c(Cl)cc1CNC[C@H](O)c1ccc(O)c2[nH]c(=O)ccc12 [BATEFENTEROL]
inhibition (INH) (Cavia porcellus [1]): 4%
Activity (Salmonella typhimurium [3]): Non-toxic
Activity (Cavia porcellus [4]): 92%
Activity (Cavia porcellus [5]): 47%
Activity (Rattus norvegicus): Non-toxic
inhibition (INH) [10]: Not Active
Activity (Cavia porcellus [11]): 75%
Activity (Cavia porcellus [14]): 73%
Activity (Salmonella typhimurium [15]): Non-toxic
Activity (Cavia porcellus [17]): 48%
Activity (Cavia porcellus [21]): 77%
